We go through five molecules from publication PMC4050191 (FEBS Open Bio, 2014).

In general, stoichiometry N refers to a count of units in the complex or per binding partner.

Read-outs that look alike come from different tables or passages of the source.

Assay [1] deals with C-terminal domain of human centrin 1 T138D (human). The assay is described as follows: ITC. Background: Isothermal titration calorimetry measures the heat released or taken up as one component is titrated into another.
Assay [2] has as its target C-terminal domain of human centrin 1 T138E (human). The assay is described as follows: ITC.
Assay [3] addresses C-terminal domain of human centrin 1 T138D (human). The assay is described as follows: ITC. The source holds these as a separate data set.
For assay [4], the target named is C-terminal domain of human centrin 1 T138E (human). The assay is described as follows: ITC. This is another data set of the same source.
In assay [5] the test system is C-HsCen1-T138E. The assay is described as follows: ITC, peptide binding to C-HsCen1-T138E. More on the design: species or system human. The following applies: C-HsCen1-T138E versus C-HsCen1; +Ca2+ (Fig. S3). Put shortly: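 Binding measured by ITC at 30 °C. Cell contained E. coli-expressed, heat-treated, chromatographically purified centrin at 10 μM. N-acetylated, C-amidated target peptide at 100 μM was injected in 8–10 μL steps. Buffer was 50 mM MOPS, 100 mM NaCl, pH 7.5 with 1 mM CaCl₂. The first 2 μL injection was discarded. Baseline-corrected integrated heats were fitted for n, Ka and ΔH. Peptide-into-buffer injections gave dilution heat.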

Assay [6] deals with HsC1P (human centrin 1 phosphorylated by CK2 at T138). The assay is described as follows: ITC, peptide binding to CK2-phosphorylated HsCen1. The following applies: EDTA / absence of Ca2+; phosphorylated versus unphosphorylated centrin 1.
The test system of assay [7] is C-HsCen2 T138D-S158D. The assay is described as follows: ITC, peptide binding to C-HsCen2 T138D-S158D. More on the design: species or system human. The following applies: versus C-HsCen2 wild type. Put shortly: (§1)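 Recombinant human centrin (full-length or C-terminal domain; Asp variants made by double-PCR mutagenesis) was expressed in E. coli BL21(DE3), heat-treated at 63 °C, then purified by ion-exchange, phenyl and gel-filtration chromatography. ITC at 30 °C: 10 μM centrin titrated with 100 μM N-acetylated, C-amidated peptide in 50 mM MOPS, 100 mM NaCl, pH 7.5, plus 1 mM CaCl₂ or 2 mM EDTA. Dilution heats subtracted; data fitted for n, Ka and ΔH.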

For assay [8], the system named is HsCen1 (full-length human centrin 1). The assay is described as follows: ITC, peptide binding to full-length HsCen1. Particulars: centrin 1. Put shortly:
as §1

The subject of assay [9] is HsCen1-T138D (phosphomimetic human centrin 1). The assay is described as follows: ITC, peptide binding to HsCen1-T138D. The following applies: EDTA; HsCen1-T138D versus HsCen1.
The subject of assay [10] is C-HsCen2-T138D. The assay is described as follows: ITC, peptide binding to C-HsCen2 T138D. Also noted: species or system human. The following applies: versus C-HsCen2 wild type. Put shortly: as §1
The test system of assay [11] is C-HsCen1-T138D. The assay is described as follows: ITC, peptide binding to C-HsCen1-T138D. More on the design: species or system human. Particulars: EDTA; C-HsCen1-T138D versus C-HsCen1. Put shortly: as §1
The subject of assay [12] is C-HsCen2-S158D. The assay is described as follows: ITC, peptide binding to C-HsCen2 S158D. Also noted: species or system human. Particulars: absence of Ca2+; versus C-HsCen2 wild type. Put shortly:
as §1

The target in assay [13] is T1, C-terminal domain of human centrin 1 (M93-Y172) (human, UniProt Q12798 93-172). The assay is described as follows: ITC.
Assay [14] concerns the target T2, human centrin 1, full-length (human, UniProt Q12798 1-172).
T2 sequence: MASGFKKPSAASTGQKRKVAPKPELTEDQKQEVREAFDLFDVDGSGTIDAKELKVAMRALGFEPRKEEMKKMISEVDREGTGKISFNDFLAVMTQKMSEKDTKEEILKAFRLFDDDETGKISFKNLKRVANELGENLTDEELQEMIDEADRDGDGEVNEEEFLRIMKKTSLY
The assay is described as follows: ITC.

In assay [15] the target is T3, human centrin 1 T138D, full-length (human, UniProt Q12798 1-172, T138D).
T3 sequence: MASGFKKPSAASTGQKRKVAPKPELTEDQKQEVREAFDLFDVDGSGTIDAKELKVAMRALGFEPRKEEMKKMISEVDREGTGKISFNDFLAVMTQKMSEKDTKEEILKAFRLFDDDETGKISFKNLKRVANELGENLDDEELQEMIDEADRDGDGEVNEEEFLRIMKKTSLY
The assay is described as follows: ITC.

In assay [16] the target is T1, C-terminal domain of human centrin 1 …. The assay is described as follows: ITC. The source holds these as a separate data set.
The target of assay [17] is T4, C-terminal domain of human centrin 2 S158D (human, UniProt P41208 93-172, S158D). The assay is described as follows: ITC.
The target in assay [18] is T5, C-terminal domain of human centrin 2 (M93-Y172) (human, UniProt P41208 93-172). The assay is described as follows: ITC.
The target in assay [19] is T6, C-terminal domain of human centrin 2 T138D (human, UniProt P41208 93-172, T138D). The assay is described as follows: ITC.
Assay [20] deals with T7, C-terminal domain of human centrin 2 T138D-S158D (human, UniProt P41208 93-172, T138D | S158D). The assay is described as follows: ITC.
The target of assay [21] is T4, C-terminal domain of human centrin 2 …. The assay is described as follows: ITC. The source holds these as a separate data set.
For assay [22], the target named is T5, C-terminal domain of human centrin 2 …. The assay is described as follows: ITC. This is another data set of the same source.
For assay [23], the target named is T6, C-terminal domain of human centrin 2 …. The assay is described as follows: ITC. This is another data set of the same source.
The target of assay [24] is T7, C-terminal domain of human centrin 2 …. The assay is described as follows: ITC. This is another data set of the same source.
Assay [25] has as its target T2, human centrin 1, full-length. The assay is described as follows: ITC. This is another data set of the same source.
Assay [26] has as its target T3, human centrin 1 T138D, full-length. The assay is described as follows: ITC. This is another data set of the same source.

T5 sequence (P41208 93-172): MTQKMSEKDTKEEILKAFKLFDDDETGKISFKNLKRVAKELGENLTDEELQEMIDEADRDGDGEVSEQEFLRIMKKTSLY
T6 sequence (P41208 93-172 T138D): as the sequence (P41208 93-172) above, with T46D counted along it
T4 sequence (P41208 93-172 S158D): as the sequence (P41208 93-172) above, with S66D counted along it
T7 sequence (P41208 93-172 T138D/S158D): as the sequence (P41208 93-172) above, with T46D, S66D counted along it

“P17-XPC, 17-residue peptide of human XPC”: the Ka in assay [1] was found to be 3.34e+07 M⁻¹; in assay [2] it was 9.03e+06 M⁻¹; in assay [3], 4.55e+06 M⁻¹; in assay [4] it was 430000 M⁻¹. Also, the dH in assay [1] was -23.6 kcal/mol; in [3] it was -30.2 kcal/mol; in assay [4], -32.6 kcal/mol.

Turning to 325-MAVATGSWDSFLKIWN-340 [Trd], the “factor of decrease of affinity by the T138E mutation” value in [5] is on record as 7.

Consider 846-NWKLLAKGLLIRERLKR-863 [P17-XPC], for which the “factor of reduction of binding by phosphorylation at T138” value in [6] came out at 10. Also, the “factor of reduction of affinity by the T138D-S158D double mutation” value in assay [7] (absence of Ca2+) was found to be 9; in assay [7] (presence of Ca2+), 2. Besides, the “factor of increase of binding by the presence of Ca2+” value in assay [8] (+Ca2+ versus EDTA) amounted to 5. Also, the “factor of reduction of binding by the T138D phosphomimetic mutation” value in assay [9] stood at 4. For the same molecule, the “factor of reduction of affinity by the T138D mutation” value in assay [10] (absence of Ca2+) is given as 3; in assay [10] (presence of Ca2+) it was 2. In addition, the “factor of decrease of affinity by the T138D mutation” value in [11] is on record as 2. Further, in assay [12], the “factor of reduction of affinity by the S158D mutation” value was determined as 3.7.

As for 677-SQHNRQLLRGALRRWK-692 [R18-Sfi1], the “factor of reduction of binding by phosphorylation at T138” value in [6] amounted to 10. Moreover, the “equilibrium association constant Ka” value in assay [8] (presence of Ca2+, ITC, one-site binding model) is 2.5 10^8 M^−1.

As to Ac-NWKLLAKGLLIRERLKR-NH2 [P17-XPC, 17-residue peptide of human XPC], the Ka in [13] was determined as 8.25e+06 M⁻¹; in assay [14] it was 1.22e+07 M⁻¹; in assay [15], 2.9e+06 M⁻¹; in assay [16] it was 3.96e+07 M⁻¹; in assay [17], 4.31e+07 M⁻¹; in [18], 5.27e+07 M⁻¹. Also, the Ka is 2.71e+07 M⁻¹ in assay [19]; 7.35e+06 M⁻¹ in assay [22]; 2.5e+06 M⁻¹ in assay [23]; 800000 M⁻¹ in [24]; 5.25e+07 M⁻¹ in [25]; 1.02e+08 M⁻¹ in [26]. The dH in assay [13] was -28.1 kcal/mol; in [14], -28.4 kcal/mol; in [15], -30.2 kcal/mol; in assay [16] it was -23.3 kcal/mol; in assay [17], -23 kcal/mol; in assay [18] it was -23.4 kcal/mol. In addition, the dH in assay [19] is -24 kcal/mol; in assay [20], -23.9 kcal/mol; in assay [21] it was -23.8 kcal/mol; in [22], -29.3 kcal/mol; in [23] it was -32.7 kcal/mol; in [24], -26.8 kcal/mol. Further, the dH in assay [25] is -28.4 kcal/mol; in [26], -28.5 kcal/mol. Further, the “stoichiometry N” value in assay [14] is 0.98; in [15], 0.92; in assay [16] it was 0.93; in [17], 0.89; in assay [18] it was 0.81; in assay [19], 0.82. The “stoichiometry N” value was 1.18 in assay [20]; 0.95 in assay [22]; 0.94 in assay [23]; 1.04 in assay [25]; 0.95 in [26].
